In ChEMBL document CHEMBL3085642, “Synthesis and evaluation of novel 4-nitropyrrole-based 1,3,4-oxadiazole derivatives as antimicrobial and anti-tubercular agents” (Eur J Med Chem, 2013):
Values after ≈ are worked out from the molar mass of the structure shown.

How the values were obtained:
Vero = experiment: Cytotoxicity against african green monkey Vero cells after 72 hrs by MTT assay; format: cell-based; settings: Chlorocebus sabaeus
Method in brief: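 Vero cells were exposed to compounds for 72 h. Viability was measured by cellular conversion of MTT into formazan (non-radioactive proliferation assay), and the cytotoxic concentration was reported as IC50.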

Candida albicans [1] = experiment: Ratio of ampotericin-B MIC to compound MIC against Candida albicans; format: functional
Bacillus spizizenii [2] = experiment: Ratio of ciprofloxacin MIC to compound MIC against Bacillus subtilis ATCC 6633; format: functional
Staphylococcus aureus [3] = experiment: Ratio of ciprofloxacin MIC to compound MIC against Staphylococcus aureus ATCC 25923; format: functional
[4] = system: Mycobacterium tuberculosis; experiment: Antitubercular activity against Mycobacterium tuberculosis H37Rv after 7 days by resazurin microtitre assay; format: functional; settings: 168 h
Candida albicans [5] = experiment: Antifungal activity against Candida albicans after 48 hrs by two fold agar dilution method; format: functional
Method in brief: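 Two-fold serial dilutions in DMSO were tested against C. albicans by agar dilution. Cultures were incubated for 48 h at 35 °C and growth was monitored. MIC was taken as the lowest concentration (highest dilution) that arrested fungal growth.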

Staphylococcus aureus [6] = experiment: Antibacterial activity against methicillin-resistant Staphylococcus aureus ATCC 43866 by broth dilution method; format: functional
Staphylococcus aureus [7] = experiment: Antibacterial activity against methicillin-susceptible Staphylococcus aureus ATCC 35556 by broth dilution method; format: functional
Klebsiella pneumoniae = experiment: Antibacterial activity against Klebsiella pneumoniae by two fold broth dilution method; format: functional
Escherichia coli [8] = experiment: Antibacterial activity against Escherichia coli ATCC 25922 by two fold broth dilution method; format: functional
Bacillus spizizenii [9] = experiment: Antibacterial activity against Bacillus subtilis ATCC 6633 by two fold broth dilution method; format: functional
Staphylococcus aureus [10] = experiment: Antibacterial activity against Staphylococcus aureus ATCC 25923 by two fold broth dilution method; format: functional
Staphylococcus aureus [11] = experiment: Ratio of ciprofloxacin MIC to compound MIC against methicillin-susceptible Staphylococcus aureus ATCC 35556; format: functional
Escherichia coli [12] = experiment: Ratio of ciprofloxacin MIC to compound MIC against Escherichia coli ATCC 25922; format: functional
Staphylococcus aureus [13] = experiment: Ratio of ciprofloxacin MIC to compound MIC against methicillin-resistant Staphylococcus aureus ATCC 43866; format: functional

SMILES	IC50 (Vero) [µM]	Ratio (Candida albicans [1])	Ratio (Bacillus spizizenii [2])	Ratio (Staphylococcus aureus [3])	MIC [4] [µg/mL]	MIC (Candida albicans [5]) [µg/mL]	MIC (Staphylococcus aureus [6]) [µg/mL]	MIC (Staphylococcus aureus [7]) [µg/mL]	MIC (Klebsiella pneumoniae) [µg/mL]	MIC (Escherichia coli [8]) [µg/mL]	MIC (Bacillus spizizenii [9]) [µg/mL]	MIC (Staphylococcus aureus [10]) [µg/mL]	Ratio (Staphylococcus aureus [11])	Ratio (Escherichia coli [12])	Ratio (Staphylococcus aureus [13])
Cn1cc([N+](=O)[O-])cc1-c1nnc(Cc2ccccc2F)o1	245	2	2	2	8.6 (≈ 28.5 µM)	1.56 (≈ 5.16 µM)	1.56 (≈ 5.16 µM)	1.56 (≈ 5.16 µM)	12.5 (≈ 41.4 µM)	1.56 (≈ 5.16 µM)	0.78 (≈ 2.58 µM)	0.78 (≈ 2.58 µM)	–	–	–
Cn1cc([N+](=O)[O-])cc1-c1nnc(-c2ccccc2Br)o1	303	2	2	2	12.8 (≈ 36.7 µM)	1.56 (≈ 4.47 µM)	1.56 (≈ 4.47 µM)	0.39 (≈ 1.12 µM)	12.5 (≈ 35.8 µM)	1.56 (≈ 4.47 µM)	0.78 (≈ 2.23 µM)	0.78 (≈ 2.23 µM)	2	–	–
Cn1cc([N+](=O)[O-])cc1-c1nnc(C2CCCNC2)o1 (stereo not given)	611	2	–	2	35.6 (≈ 128 µM)	1.56 (≈ 5.63 µM)	1.56 (≈ 5.63 µM)	0.39 (≈ 1.41 µM)	12.5 (≈ 45.1 µM)	3.12 (≈ 11.3 µM)	1.56 (≈ 5.63 µM)	0.78 (≈ 2.81 µM)	2	–	–
COc1cc(/C=C/c2nnc(-c3cc([N+](=O)[O-])cn3C)o2)ccc1O	202	2	–	2	51.8 (≈ 151 µM)	12.5 (≈ 36.5 µM)	1.56 (≈ 4.56 µM)	0.39 (≈ 1.14 µM)	50 (≈ 146 µM)	3.12 (≈ 9.13 µM)	1.56 (≈ 4.56 µM)	0.78 (≈ 2.28 µM)	2	–	–
Cn1cc([N+](=O)[O-])cc1-c1nnc(-c2ccc(C#N)cc2)o1	315	2	–	2	84.6 (≈ 287 µM)	1.56 (≈ 5.28 µM)	1.56 (≈ 5.28 µM)	0.39 (≈ 1.32 µM)	12.5 (≈ 42.3 µM)	6.25 (≈ 21.2 µM)	1.56 (≈ 5.28 µM)	0.78 (≈ 2.64 µM)	2	–	–
COc1cccc(OC)c1-c1nnc(-c2cc([N+](=O)[O-])cn2C)o1	177	2	–	2	32 (≈ 96.9 µM)	1.56 (≈ 4.72 µM)	1.56 (≈ 4.72 µM)	0.39 (≈ 1.18 µM)	12.5 (≈ 37.8 µM)	6.25 (≈ 18.9 µM)	1.56 (≈ 4.72 µM)	0.78 (≈ 2.36 µM)	2	–	–
Cn1cc([N+](=O)[O-])cc1-c1nnc(-c2ccccc2OC(F)(F)F)o1	308	2	–	2	3.8 (≈ 10.7 µM)	1.56 (≈ 4.4 µM)	1.56 (≈ 4.4 µM)	0.39 (≈ 1.1 µM)	12.5 (≈ 35.3 µM)	3.12 (≈ 8.82 µM)	1.56 (≈ 4.4 µM)	0.78 (≈ 2.2 µM)	2	–	–
O=[N+]([O-])c1c[nH]c(-c2nnc(-c3ccc[nH]3)o2)c1	226	–	–	2	15.7 (≈ 64 µM)	1.56 (≈ 6.36 µM)	1.56 (≈ 6.36 µM)	1.56 (≈ 6.36 µM)	12.5 (≈ 51 µM)	0.78 (≈ 3.18 µM)	1.56 (≈ 6.36 µM)	0.78 (≈ 3.18 µM)	–	2	–
Cn1cc([N+](=O)[O-])cc1-c1nnc(-c2ccc[nH]2)o1	208	3	2	3	29.3 (≈ 113 µM)	0.78 (≈ 3.01 µM)	0.78 (≈ 3.01 µM)	0.39 (≈ 1.5 µM)	12.5 (≈ 48.2 µM)	1.56 (≈ 6.02 µM)	0.78 (≈ 3.01 µM)	0.39 (≈ 1.5 µM)	2	–	2
O=[N+]([O-])c1c[nH]c(-c2nnc(-c3cc(-c4ccccc4)nc4ccc(Cl)cc34)o2)c1	281	–	–	–	97.2 (≈ 233 µM)	1.56 (≈ 3.73 µM)	3.12 (≈ 7.48 µM)	1.56 (≈ 3.73 µM)	25 (≈ 59.8 µM)	0.78 (≈ 1.87 µM)	3.12 (≈ 7.48 µM)	1.56 (≈ 3.73 µM)	–	2	–
Cn1cc([N+](=O)[O-])cc1-c1nnc(-c2ccc(Cl)cc2Cl)o1	387	2	2	3	18.4 (≈ 54.3 µM)	1.56 (≈ 4.6 µM)	0.78 (≈ 2.3 µM)	0.39 (≈ 1.15 µM)	12.5 (≈ 36.9 µM)	1.56 (≈ 4.6 µM)	0.78 (≈ 2.3 µM)	0.39 (≈ 1.15 µM)	2	–	2
Cn1cc([N+](=O)[O-])cc1-c1nnc(-c2cc(-c3ccccc3)nc3ccc(Cl)cc23)o1	328	3	–	3	–	0.78 (≈ 1.81 µM)	1.56 (≈ 3.61 µM)	0.39 (≈ 0.903 µM)	12.5 (≈ 28.9 µM)	0.39 (≈ 0.903 µM)	1.56 (≈ 3.61 µM)	0.39 (≈ 0.903 µM)	–	3	–
